In series [1] the target is T1, Steroid 17-alpha-hydroxylase/17,20 lyase (Homo sapiens, UniProt P05093).
T1 sequence (P05093 whole entry): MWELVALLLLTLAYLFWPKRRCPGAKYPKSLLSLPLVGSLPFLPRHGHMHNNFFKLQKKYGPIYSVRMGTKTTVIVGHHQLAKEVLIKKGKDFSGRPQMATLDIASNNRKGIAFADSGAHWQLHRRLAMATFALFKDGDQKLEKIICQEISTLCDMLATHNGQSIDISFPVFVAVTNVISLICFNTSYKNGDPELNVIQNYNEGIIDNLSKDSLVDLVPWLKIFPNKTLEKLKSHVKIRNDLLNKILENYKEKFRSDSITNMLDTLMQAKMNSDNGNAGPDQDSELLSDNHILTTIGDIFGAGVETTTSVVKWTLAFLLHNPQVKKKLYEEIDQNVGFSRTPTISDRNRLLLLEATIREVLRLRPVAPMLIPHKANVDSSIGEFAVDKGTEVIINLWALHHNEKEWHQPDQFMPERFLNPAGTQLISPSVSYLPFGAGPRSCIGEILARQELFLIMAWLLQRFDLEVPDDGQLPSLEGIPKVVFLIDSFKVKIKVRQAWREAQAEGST
The experiment in a line: Inhibition of human Cytochrome P450 17. In a few lines:
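Human testicular microsomes with 25 µM progesterone as substrate. Product quantified by RP-HPLC with UV detection. IC50 is the mean of at least two experiments.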

Series [2] addresses T2, Steroid 17-alpha-hydroxylase/17,20 lyase (Rattus norvegicus, UniProt P11715).
T2 sequence (P11715 whole entry): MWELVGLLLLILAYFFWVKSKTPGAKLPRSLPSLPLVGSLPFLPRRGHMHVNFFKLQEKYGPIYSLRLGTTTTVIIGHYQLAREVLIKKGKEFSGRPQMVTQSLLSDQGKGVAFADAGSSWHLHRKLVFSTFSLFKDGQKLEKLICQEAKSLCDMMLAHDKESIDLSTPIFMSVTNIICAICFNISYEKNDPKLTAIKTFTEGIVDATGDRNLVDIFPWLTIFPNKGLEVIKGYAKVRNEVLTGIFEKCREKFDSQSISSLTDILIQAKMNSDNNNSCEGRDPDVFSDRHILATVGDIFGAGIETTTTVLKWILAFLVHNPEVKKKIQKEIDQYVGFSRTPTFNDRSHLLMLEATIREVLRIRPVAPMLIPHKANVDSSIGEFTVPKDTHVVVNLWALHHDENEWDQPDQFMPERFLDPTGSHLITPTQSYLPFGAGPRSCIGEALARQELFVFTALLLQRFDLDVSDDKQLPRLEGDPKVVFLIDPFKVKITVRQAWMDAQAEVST
The experiment in a line: Inhibition of rat Cytochrome P450 17. The essentials: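 Microsomes from rat testes with 25 µM progesterone as substrate. Product measured by RP-HPLC with UV detection. IC50 is the mean of at least two experiments.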

In series [3] the target is T2, Steroid 17-alpha-hydroxylase/17,20 lyase. In words: Evaluated for the inhibitory activity towards Cytochrome P450 17 rat enzyme using testicular microsome at 25 uM of substrate (progesterone). Details: species or system Testis; call rule not given here. In a few lines: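 Testicular microsomes (human for human enzyme, rat for rat enzyme) incubated with progesterone substrate at 25 µM; product measured by RP-HPLC with UV detection. IC50 = concentration giving 50% inhibition, mean of at least two experiments.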

The target of series [4] is T3, 3-oxo-5-alpha-steroid 4-dehydrogenase 2 (Homo sapiens, UniProt P31213).
T3 sequence (P31213 whole entry): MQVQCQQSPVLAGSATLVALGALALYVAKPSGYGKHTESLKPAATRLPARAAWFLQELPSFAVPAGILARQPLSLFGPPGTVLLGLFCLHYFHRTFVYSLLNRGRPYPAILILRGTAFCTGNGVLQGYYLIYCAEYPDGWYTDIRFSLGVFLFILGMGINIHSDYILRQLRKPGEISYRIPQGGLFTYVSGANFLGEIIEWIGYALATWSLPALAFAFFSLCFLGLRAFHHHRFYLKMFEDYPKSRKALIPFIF
In words: Inhibition of steroid 5-alpha-reductase type 2 from human BPH tissue at 210 nM testosterone; No inhibition. In a few lines: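 Enzyme from prostate homogenate of BPH patients, assayed at pH 5.5 with radiolabeled testosterone at 210 nM; product separated by HPLC. IC50 taken as inhibitor concentration giving 50% inhibition; mean of at least two experiments.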

The target in series [5] is T1, Steroid 17-alpha-hydroxylase/17,20 lyase. The experiment in a line: Evaluated for the inhibitory activity towards Cytochrome P450 17 human enzyme using testicular microsome at 25 uM of substrate (progesterone). Set-up: species or system Testis.
Series [6] addresses T4, 3-oxo-5-alpha-steroid 4-dehydrogenase 1 (Homo sapiens, UniProt P18405).
T4 sequence (P18405 whole entry): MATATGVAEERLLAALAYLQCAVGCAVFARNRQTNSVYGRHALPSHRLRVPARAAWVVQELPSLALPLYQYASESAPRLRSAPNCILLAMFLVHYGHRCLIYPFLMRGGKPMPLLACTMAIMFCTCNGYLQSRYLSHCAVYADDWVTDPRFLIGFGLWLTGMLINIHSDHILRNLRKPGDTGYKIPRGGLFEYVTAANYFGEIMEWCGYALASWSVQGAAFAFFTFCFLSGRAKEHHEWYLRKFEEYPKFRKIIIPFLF
The experiment in a line: Evaluated for the inhibitory activity against human steroid 5-alpha-reductase type I in human DU-145 cell assay at 5 nM of androstenedione. Format: cell-based. In a few lines: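 Whole human DU-145 cells as source of type 1 enzyme, incubated with radiolabeled androstenedione at 5 nM; HPLC separation of product. IC50 = inhibitor concentration giving 50% inhibition; mean of at least two experiments.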

The target of series [7] is T5, P450 scc (cholesterol side-chain cleavage enzyme, mitochondrial) (Bos taurus, UniProt P00189).
T5 sequence (P00189 whole entry): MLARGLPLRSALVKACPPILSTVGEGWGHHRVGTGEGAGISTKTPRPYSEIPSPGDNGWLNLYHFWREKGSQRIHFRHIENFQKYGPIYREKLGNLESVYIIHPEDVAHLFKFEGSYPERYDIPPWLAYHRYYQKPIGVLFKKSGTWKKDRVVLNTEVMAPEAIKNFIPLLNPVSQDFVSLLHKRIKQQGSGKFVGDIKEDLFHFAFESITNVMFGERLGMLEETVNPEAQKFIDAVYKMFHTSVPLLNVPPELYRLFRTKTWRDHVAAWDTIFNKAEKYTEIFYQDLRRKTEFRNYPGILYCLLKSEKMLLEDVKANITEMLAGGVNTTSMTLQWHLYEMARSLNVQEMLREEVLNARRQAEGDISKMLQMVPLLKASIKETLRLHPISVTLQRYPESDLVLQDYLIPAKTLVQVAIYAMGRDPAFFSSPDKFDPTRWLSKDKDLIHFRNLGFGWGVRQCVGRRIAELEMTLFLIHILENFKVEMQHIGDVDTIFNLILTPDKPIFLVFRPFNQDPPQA
The experiment in a line: Inhibition of P450 scc at 25 uM. To be noted: cattle. In a few lines:
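Bovine adrenal P450 scc preparation; inhibitor tested at 25 µM.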

A word on the IC50: it is the midpoint of a concentration-inhibition curve. By inhibition is commonly meant the share of the control response that was lost under treatment.

Take `CC12CCC(O)CC1=CCC1C2CCC2(C)C(c3c[nH]cn3)=CCC12` (centres undefined): the IC50 in series [1] was 40 nM; in series [2], 180 nM.
In the case of `C/C(=N/O)C1=CC=C2C3CCC4=CC(=O)CCC4(C)C3CCC12C` (centres undefined), the IC50 in series [3] is more than 125000 nM; in series [4], “Not Active”; in series [5], 200 nM; in series [6] it was more than 10000 nM.
As for `CC12CCC(O)CC1=CCC1C2CCC2(C)C(C/C=N/O)CCC12` (centres undefined), the IC50 in series [3] was found to be 2760 nM; in series [5], 270 nM. This compound also yielded an inhibition at 25 µM in series [7] of 74%.

The record behind these values is ChEMBL document CHEMBL1133510, “Synthesis and evaluation of novel steroidal oxime inhibitors of P450 17 (17 alpha-hydroxylase/C17-20-lyase) and 5 alpha-reductase types 1 and 2” (J Med Chem, 2000).
